Active and inactive are the calls of the source. The calls are words filed in the database; no cut-off is given here.
What was measured:
[1] = target: Cyclin-dependent kinase 2 (Homo sapiens) (UniProt P24941); experiment: Inhibition of CDK2 in human HCT116 cells assessed as Rb phosphorylation at 40 nM after 24 hrs by Western blot analysis; type: cell-based; settings: HCT-116
How it was run: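 HCT-116 cells (2 × 10^5 in McCoy's medium with 2 mM L-glutamine and 10% FBS) seeded 16−24 h before dosing. Each dish exposed to one compound concentration or DMSO for 24 h. Lysis in modified RIPA buffer; protein by Bradford. 30 μg lysate run on 10% SDS−PAGE, blotted to PVDF, probed for phospho-Rb and β-actin. ECL detection.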

Cytochrome P450 1A2 = target: T1, Cytochrome P450 1A2 (Homo sapiens, UniProt P05177); experiment: Inhibition of CYP1A2 in human liver microsomes using ethoxyresorufin as substrate after 5 mins by LC-MS/MS analysis; type: ADME, Microsome
T1 sequence (P05177 whole entry): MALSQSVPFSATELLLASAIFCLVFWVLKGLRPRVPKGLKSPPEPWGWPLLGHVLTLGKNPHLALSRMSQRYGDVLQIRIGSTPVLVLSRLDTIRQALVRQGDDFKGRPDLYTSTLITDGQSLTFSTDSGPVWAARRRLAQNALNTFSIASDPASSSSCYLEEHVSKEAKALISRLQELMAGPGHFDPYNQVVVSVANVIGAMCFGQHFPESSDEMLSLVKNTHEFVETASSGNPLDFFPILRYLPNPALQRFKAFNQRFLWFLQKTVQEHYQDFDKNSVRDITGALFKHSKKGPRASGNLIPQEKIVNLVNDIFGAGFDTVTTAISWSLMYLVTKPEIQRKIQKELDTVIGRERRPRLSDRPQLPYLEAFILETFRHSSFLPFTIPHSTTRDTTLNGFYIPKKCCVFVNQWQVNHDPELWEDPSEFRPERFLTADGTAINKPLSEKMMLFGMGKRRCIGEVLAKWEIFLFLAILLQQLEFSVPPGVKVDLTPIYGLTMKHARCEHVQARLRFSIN
How it was run: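 Human liver microsomes with 1 mM NADPH at 37 °C. Test concentrations 0.05, 0.25, 0.5, 2.5, 5 and 25 μM; final DMSO 0.35%. CYP1A: 0.25 mg/mL microsomes, ethoxyresorufin 0.5 μM, 5 min. CYP2D6: 0.5 mg/mL microsomes, dextromethorphan 5 μM, 30 min. IC50 from the fall in metabolite formation versus vehicle control. Selective inhibitors served as positive controls.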

Cytochrome P450 2C9 = Cytochrome P450 2C9 (Homo sapiens, UniProt P11712); experiment: Inhibition of CYP2C9 in human liver microsomes using Tolbutamide as substrate after 60 mins by LC-MS/MS analysis; type: ADME, Microsome
Cytochrome P450 2C9, sequence (P11712 whole entry): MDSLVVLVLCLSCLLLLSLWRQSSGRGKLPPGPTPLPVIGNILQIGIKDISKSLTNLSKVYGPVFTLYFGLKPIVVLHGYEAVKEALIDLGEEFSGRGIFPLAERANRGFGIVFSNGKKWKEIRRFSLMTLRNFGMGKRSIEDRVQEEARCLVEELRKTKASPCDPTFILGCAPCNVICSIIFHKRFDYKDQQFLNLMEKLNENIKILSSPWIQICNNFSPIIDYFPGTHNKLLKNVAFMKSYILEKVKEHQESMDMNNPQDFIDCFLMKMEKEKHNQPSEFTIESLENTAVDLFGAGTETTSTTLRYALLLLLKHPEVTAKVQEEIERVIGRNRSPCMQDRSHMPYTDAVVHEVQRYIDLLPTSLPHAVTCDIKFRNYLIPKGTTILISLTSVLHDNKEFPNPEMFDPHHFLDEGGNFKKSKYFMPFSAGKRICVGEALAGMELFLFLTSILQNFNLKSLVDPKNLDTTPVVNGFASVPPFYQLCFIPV
How it was run: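 Human liver microsomes (0.5 mg/mL for CYP2C19, 1 mg/mL for CYP2C9), NADPH 1 mM, test at 0.05−25 μM (DMSO 0.35% final), 37 °C; probes mephenytoin 25 μM (CYP2C19) and tolbutamide 120 μM (CYP2C9), 60 min each. IC50 from decrease in metabolite formation vs vehicle.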

[2] = Tmax in BALB/c mouse at 75 mg/kg, po by LC-MS/MS analysis; type: ADME, organism-based; design: dose 75 mg/kg, route oral; settings: in vivo
How it was run: (§1)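 Male BALB/c mice (~10−12 weeks, 17−22 g) gavaged with 75 mg/kg as a suspension in 0.5% methylcellulose/0.1% Tween 80. Serial blood by cardiac puncture over 0−24 h into K3EDTA, plasma stored at −70 °C, LC−MS/MS; parameters by noncompartmental analysis.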

[3] = Apparent permeability of the compound from apical to basolateral side in human Caco2 cells at 5 uM after 21 to 28 days by LC/MS analysis; type: ADME, cell-based; settings: Caco-2
How it was run: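 5 μM in HBSS (DMSO <1%) dosed apical or basolateral on 21−28-day confluent Caco-2 monolayers, both sides pH 7.4. Sampled at 2 h, quantified by LC/MS with four-point calibration. Monolayer integrity checked by pre-experiment TEER (450−650 Ωcm2) and Lucifer yellow; efflux ratio = Papp B→A / Papp A→B.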

[4] = Half life in human liver microsomes at 5 uM by LC-MS/MS analysis; type: ADME, Microsome
How it was run: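 5 μM with mouse, rat, dog or human liver microsomes (~0.87 mg/mL), 50 mM potassium phosphate pH 7.4, NADPH regeneration system, 37 °C.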

[5] = target: T2, Receptor-type tyrosine-protein kinase FLT3 (Homo sapiens, UniProt P36888); experiment: Inhibition of recombinant Flt3 using poly(Glu,Tyr) as substrate after 2 hrs by luminescence assay
T2 sequence (P36888 whole entry): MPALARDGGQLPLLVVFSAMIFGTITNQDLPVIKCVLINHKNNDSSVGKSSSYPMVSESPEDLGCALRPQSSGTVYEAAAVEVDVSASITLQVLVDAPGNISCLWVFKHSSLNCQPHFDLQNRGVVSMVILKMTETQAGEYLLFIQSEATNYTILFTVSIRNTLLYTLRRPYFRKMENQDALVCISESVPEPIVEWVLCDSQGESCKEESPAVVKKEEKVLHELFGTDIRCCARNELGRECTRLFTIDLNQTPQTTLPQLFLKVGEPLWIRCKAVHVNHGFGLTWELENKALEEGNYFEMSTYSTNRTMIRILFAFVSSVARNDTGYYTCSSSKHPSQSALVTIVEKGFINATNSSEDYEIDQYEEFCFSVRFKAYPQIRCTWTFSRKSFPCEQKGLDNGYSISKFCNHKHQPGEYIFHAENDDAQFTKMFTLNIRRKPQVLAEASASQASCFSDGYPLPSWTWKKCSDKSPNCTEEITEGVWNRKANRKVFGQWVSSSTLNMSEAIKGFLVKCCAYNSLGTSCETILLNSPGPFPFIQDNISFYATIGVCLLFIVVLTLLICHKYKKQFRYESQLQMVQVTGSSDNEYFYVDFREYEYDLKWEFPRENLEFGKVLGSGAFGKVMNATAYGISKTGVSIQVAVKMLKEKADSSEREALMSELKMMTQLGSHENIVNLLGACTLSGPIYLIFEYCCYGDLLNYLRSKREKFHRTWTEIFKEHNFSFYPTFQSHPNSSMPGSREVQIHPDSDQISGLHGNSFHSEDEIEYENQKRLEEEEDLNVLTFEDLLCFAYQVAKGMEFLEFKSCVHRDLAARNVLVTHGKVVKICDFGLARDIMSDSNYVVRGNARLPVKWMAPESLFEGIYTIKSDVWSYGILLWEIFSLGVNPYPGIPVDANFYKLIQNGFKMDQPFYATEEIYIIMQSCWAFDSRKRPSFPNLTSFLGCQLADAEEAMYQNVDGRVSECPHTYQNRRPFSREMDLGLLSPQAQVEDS

[6] = Terminal half life in BALB/c mouse at 5 mg/kg, iv by LC-MS/MS analysis; type: ADME, organism-based; design: dose 5 mg/kg, route intravenous; settings: in vivo, read-out: beta t1/2 (converted)
[7] = AUC (0 to infinity) in BALB/c mouse at 75 mg/kg, po by LC-MS/MS analysis; type: ADME, organism-based; design: time infinity, dose 75 mg/kg, route oral; settings: plasma; how it was run: as §1
[8] = Volume of distribution at steady state in BALB/c mouse at 5 mg/kg, iv by LC-MS/MS analysis; type: ADME, organism-based; design: dose 5 mg/kg, route intravenous; settings: in vivo, read-out: Vdss

Q: What does the source list for CN1C/C=C/CCOc2cccc(c2)-c2ccnc(n2)Nc2cccc(c2)C1 [ZOTIRACICLIB]?
A: inhibition [1]: Active; IC50 (Cytochrome P450 1A2): > 25 µM; IC50 (Cytochrome P450 2C9): > 25 µM; Tmax [2]: 30 min; Papp A→B at 5 µM [3]: 28 ×10⁻⁶ cm/s; half-life at 5 µM [4]: 45 min; IC50 [5]: 0.056 µM; half-life [6]: 276 min; AUC(0-inf) [7]: 2520 ng·h/mL; Vd [8]: 23 L/kg
